Screening results (PubChem)
A selection: hits, their analogues and other compounds. The true share with any hit is near 2.1%.
FAS-TE inh – blocks the thioesterase domain of human fatty acid synthase; P49327; recombinant FAS-TE, OMFH fluorogenic substrate, fluorescence endpoint; inhibition, % at 15 µM; 360,000 tested, 0.67% active;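 active = compounds whose normalised, plate-corrected inhibition of enzyme fluorescence in the single-dose primary screen is 50% or more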
Target sequence (P49327 whole entry, looked up, the tested form may be a part): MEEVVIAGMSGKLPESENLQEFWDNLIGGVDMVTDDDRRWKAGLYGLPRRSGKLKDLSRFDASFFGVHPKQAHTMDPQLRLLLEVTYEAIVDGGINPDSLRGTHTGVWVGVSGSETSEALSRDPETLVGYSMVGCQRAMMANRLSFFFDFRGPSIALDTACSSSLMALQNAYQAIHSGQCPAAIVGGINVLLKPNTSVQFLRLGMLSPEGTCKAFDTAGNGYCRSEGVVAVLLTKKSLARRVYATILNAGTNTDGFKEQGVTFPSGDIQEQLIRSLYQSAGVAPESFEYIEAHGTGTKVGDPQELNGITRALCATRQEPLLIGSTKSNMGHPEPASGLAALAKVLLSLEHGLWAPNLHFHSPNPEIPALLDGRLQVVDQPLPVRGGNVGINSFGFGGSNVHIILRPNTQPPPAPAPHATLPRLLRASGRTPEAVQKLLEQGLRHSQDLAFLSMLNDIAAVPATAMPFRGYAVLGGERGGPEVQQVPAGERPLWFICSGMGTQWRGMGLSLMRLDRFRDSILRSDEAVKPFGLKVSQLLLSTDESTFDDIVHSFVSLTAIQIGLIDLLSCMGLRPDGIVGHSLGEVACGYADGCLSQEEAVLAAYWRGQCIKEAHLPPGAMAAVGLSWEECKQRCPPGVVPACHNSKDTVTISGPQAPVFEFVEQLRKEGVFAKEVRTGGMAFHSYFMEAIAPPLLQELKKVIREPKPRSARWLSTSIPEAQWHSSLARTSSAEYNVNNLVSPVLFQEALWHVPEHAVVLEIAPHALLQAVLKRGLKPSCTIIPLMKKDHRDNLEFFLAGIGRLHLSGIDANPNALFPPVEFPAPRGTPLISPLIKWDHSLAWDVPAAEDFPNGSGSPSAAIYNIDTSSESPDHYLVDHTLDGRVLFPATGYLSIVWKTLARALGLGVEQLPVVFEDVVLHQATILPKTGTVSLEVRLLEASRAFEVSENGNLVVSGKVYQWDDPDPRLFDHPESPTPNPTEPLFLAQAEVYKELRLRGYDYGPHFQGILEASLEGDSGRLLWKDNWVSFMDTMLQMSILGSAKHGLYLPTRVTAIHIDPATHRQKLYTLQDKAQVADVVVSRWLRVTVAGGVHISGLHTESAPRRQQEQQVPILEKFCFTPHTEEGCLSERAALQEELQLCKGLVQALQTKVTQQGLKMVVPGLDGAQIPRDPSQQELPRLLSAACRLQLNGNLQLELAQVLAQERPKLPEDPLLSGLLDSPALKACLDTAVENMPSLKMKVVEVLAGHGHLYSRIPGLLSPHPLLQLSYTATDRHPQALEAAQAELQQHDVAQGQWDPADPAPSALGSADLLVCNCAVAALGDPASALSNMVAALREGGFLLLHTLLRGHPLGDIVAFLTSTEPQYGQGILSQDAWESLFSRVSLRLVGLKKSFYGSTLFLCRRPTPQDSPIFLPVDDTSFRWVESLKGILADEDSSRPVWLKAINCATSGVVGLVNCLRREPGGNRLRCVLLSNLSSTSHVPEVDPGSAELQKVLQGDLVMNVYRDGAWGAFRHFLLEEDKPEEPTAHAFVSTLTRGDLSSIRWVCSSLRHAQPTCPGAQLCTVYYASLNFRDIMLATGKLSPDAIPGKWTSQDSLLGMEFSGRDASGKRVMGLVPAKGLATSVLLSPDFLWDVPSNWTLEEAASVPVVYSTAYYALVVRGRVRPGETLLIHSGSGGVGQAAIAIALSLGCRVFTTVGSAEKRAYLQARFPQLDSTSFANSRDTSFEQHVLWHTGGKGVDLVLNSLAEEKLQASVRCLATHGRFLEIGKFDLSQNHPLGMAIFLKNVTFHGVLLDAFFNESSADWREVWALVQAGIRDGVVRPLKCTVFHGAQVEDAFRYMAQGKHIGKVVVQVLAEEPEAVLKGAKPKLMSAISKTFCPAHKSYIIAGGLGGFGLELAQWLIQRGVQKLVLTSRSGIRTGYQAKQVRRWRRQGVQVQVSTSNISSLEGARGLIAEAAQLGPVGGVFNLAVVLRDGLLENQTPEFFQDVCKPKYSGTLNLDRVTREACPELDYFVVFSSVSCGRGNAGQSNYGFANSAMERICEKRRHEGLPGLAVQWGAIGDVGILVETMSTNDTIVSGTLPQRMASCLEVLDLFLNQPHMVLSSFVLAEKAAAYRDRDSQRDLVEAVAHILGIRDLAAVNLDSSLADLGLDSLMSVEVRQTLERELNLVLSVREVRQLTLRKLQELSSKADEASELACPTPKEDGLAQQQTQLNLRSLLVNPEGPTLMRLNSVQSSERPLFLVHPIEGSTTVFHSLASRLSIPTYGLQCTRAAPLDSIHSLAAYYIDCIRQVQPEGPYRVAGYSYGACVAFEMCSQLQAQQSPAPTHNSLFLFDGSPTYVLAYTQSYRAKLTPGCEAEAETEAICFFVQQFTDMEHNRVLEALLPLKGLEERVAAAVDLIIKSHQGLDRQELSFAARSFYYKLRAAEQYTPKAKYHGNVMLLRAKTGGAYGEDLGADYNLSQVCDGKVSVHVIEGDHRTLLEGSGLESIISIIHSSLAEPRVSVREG
Calpain2 inh – calpain II (pig) inhibition; inhibition, % at 16 µM; purified calpain II, fluorogenic peptide substrate, 30 min; 220,000 tested, 0.37% active; AID 1236;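 active = inhibition above about 50%, limit read from the data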
Runt-CBFb FRET – blocks binding of human RUNX1 Runt domain to CBFb. 220,000 tested, 0.46% active. AID 1496. Cerulean-Runt/Venus-CBFb FRET ratio 530/480, 1 h. inhibition, % at 20 µM. Q01196+Q13951;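 active = inhibition over about 50% at 20 µM in the single-dose screen, limit read from the data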
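Reagent – Venus-CBFb binding partner, 100 nM · Assay system – Cerulean-tagged RUNX1 Runt domain (FRET donor) fusion protein · Input – 100 nM per protein · Incubation – two 1 h room-temperature incubations shielded from light · Measured by – FRET fluorescence · Medium – Tris buffer pH 7.5 with salts and BSA · Benchmarks – unlabeled CBFb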
RanGTP-Impb inh – disruptors of Ran-importin-beta complex formation – biochemical, FRET, CFP-Ran, YFP-importin-beta, homogeneous, primary screen. inhibition, % (concentration not given with the values). cell-free CFP-Ran/YFP-importin-beta FRET ratio. 300,000 tested, 1.1% active;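 active = more than half of the replicate wells show a fall in the fluorescence ratio signal beyond about 16%, limit read from the data, passing the limit was not always enough; inconclusive = exactly half of the replicate wells pass the set limit; inactive = fewer than half of replicates pass the limit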
Runt-SMMHC FRET – inhibitors of human RUNX1 Runt domain binding to CBFb-SMMHC; AID 1434; Q01196+Q13951; 220,000 tested, 0.74% active; Cerulean-Runt/Venus-CBFb-SMMHC FRET ratio 530/480, 1 h; inhibition, % at 20 µM;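 active = mean inhibition across duplicate retests at 20 µM reaching about 50%, limit read from the data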;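 also: inhibitors lower the FRET ratio by blocking Runt binding to CBFb-SMMHC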
FAS-TE inh conf – FAS thioesterase (human) inhibition, confirmation | inhibition, % at 15 µM | shares compounds with FAS-TE inh | 2,300 tested, 45% active | recombinant FAS-TE, OMFH fluorogenic substrate, fluorescence;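 active = compounds inhibiting the enzyme by at least 50% at 15 µM in any one of the replicates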
Numbers stand for hits; – = inactive; ? = inconclusive; · = not tested or not shown.

SMILES	FAS-TE inh	Calpain2 inh	Runt-CBFb FRET	RanGTP-Impb inh	Runt-SMMHC FRET	FAS-TE inh conf
O=C1[C@H]2[C@@H](c3ccc(F)cc3)N3C(=O)N(c4cccc(Br)c4)C(=O)[C@@]3(Cc3ccccc3)[C@H]2C(=O)N1C1CCCCC1	80.0	·	·	–	·	–
Cc1ccn2c(=O)nc(SCC(=O)N3N=C(c4cccs4)CC3c3ccc(F)cc3)nc2c1 (stereo unspecified)	54	·	·	–	·	46
CCC(=O)N1c2ccc(S(=O)(=O)N3CCN(c4ccc([N+](=O)[O-])cc4)CC3)cc2CC1C (stereo unspecified)	64	·	·	–	·	–
Cc1cccc(NC(=O)c2nc[nH]c2C(=O)NCCCNC(=O)c2[nH]cnc2C(=O)Nc2cccc(C)c2)c1	–	·	·	·	·	·
COC(=O)[C@@]1(Cc2ccc(F)cc2)[C@H]2c3cc(C(=O)N(C)C)n(Cc4ccc(OC)c(OC)c4)c3C[C@H]2CN1C(=O)c1ccccc1	·	–	–	–	–	·
CCc1nnc(NC(=O)C2CCC(CNc3c(N4CCC(C)CC4)c(=O)c3=O)CC2)s1 (stereo unspecified)	–	–	–	–	–	·
O=[N+]([O-])c1ccc(CSc2ccc(S(=O)(=O)N3CCCC3)cn2)cc1	58	·	·	·	·	54
CCC(C)(CN(C)C)OC(=O)c1ccccc1 (stereo unspecified)	–	·	·	·	·	·
CN(C)CCN(C)C1CN(Cc2ccc(F)cc2)S(=O)(=O)C1 (stereo unspecified)	–	·	·	·	·	·
Cc1ccc(C(=O)NCCc2cccc(Cl)c2)cc1[N+](=O)[O-]	52	–	–	–	–	–
Cc1cccn2c(=O)c(/C=C(\C#N)C(N)=O)c(N3CCN(Cc4ccc5c(c4)OCO5)CC3)nc12	55.8	–	121.9	–	·	68.7
CCCCC(=O)Nc1nn(C)c2nc3c(C)cccc3cc12	–	–	–	–	–	·
COc1ccccc1C(=O)NCC(=O)N/N=C/c1cccc(Cl)c1	–	–	–	–	–	·
O=C(NN1C(=O)NC2(CCCCC2)C1=O)c1cccs1	–	·	·	·	·	·
COc1ccccc1[C@@H]1C(c2cccc(Cl)c2)=NN(c2ccc(Br)cc2)[C@H]1C(=O)N1CCOC1=O	–	–	–	?	–	·
CCCCOc1ccc(C(=O)NCC(=O)NCCOc2ccc(C)cc2)cc1	–	·	·	·	·	·
O=C(CCNC(=O)c1ccc(Br)cc1)NCc1cccnc1	–	·	·	–	·	·
CCC(C)NC(=O)CSc1nc2c(sc(=S)n2Cc2ccco2)c(=O)n1-c1ccccc1 (stereo unspecified)	51	–	–	–	–	53
O=C(Nn1c(C2CCCCC2)nc2ccccc2c1=O)c1ccc(Cl)c([N+](=O)[O-])c1	57.3	–	–	–	–	60.2
O=C(C1CCCCC1)N1CCN(C(=O)C2CCCCC2)CC1	–	–	–	–	–	·
CC(C)c1ccccc1-n1c(SCC(=O)N2CCc3ccccc3C2)nc2ccccc2c1=O	60	–	–	–	–	–
Cc1ccc(-c2csc3nc(C(C)C)oc(=O)c23)c(C)c1	86	–	–	–	–	69
COc1ccc(C(O)c2nc(-c3cncnc3)cs2)cc1 (stereo unspecified)	–	·	·	·	·	·
O=C(CCC(=O)Nc1cccc(Cl)c1)N/N=C/c1cc([N+](=O)[O-])ccc1O	65	–	–	–	–	83
COc1ccc(CCn2c(=N)c(C(=O)NCC3CCCO3)cc3c(=O)n4ccccc4nc32)cc1OC (stereo unspecified)	–	·	·	–	·	·
SMILES	FAS-TE inh	Calpain2 inh	Runt-CBFb FRET	RanGTP-Impb inh	Runt-SMMHC FRET	FAS-TE inh conf
Cc1ccc(S(=O)(=O)C(C#N)c2nc3ccccc3nc2N2CCC(C)CC2)cc1 (stereo unspecified)	–	–	–	–	–	·
CCOc1ccc(CCNC(=O)CN2C(=O)COc3ccc(S(=O)(=O)N4CCOCC4)cc32)cc1	–	·	·	–	·	·
COC(=O)c1cc(NC(=O)c2ccc(F)cc2)cc(C(=O)OC)c1	–	–	–	–	–	·
CCc1nc2c(OCC(=O)C(C)(C)C)cccn2c1N(C=O)CC(=O)N(C)C	–	·	·	·	·	·
O=C(c1cc2cc([N+](=O)[O-])ccc2oc1=O)N1CCN(C2CCCCC2)CC1	61	–	–	–	–	47
CC(C)(C)OC(=O)NCCCC[C@H](NC(=O)c1nc[nH]c1C(=O)NC1CCN(C(=O)OC(C)(C)C)CC1)C(=O)OC(C)(C)C	84	–	–	–	–	59
CCCn1nc(NS(=O)(=O)c2ccccc2)c2cc3ccccc3nc21	–	–	–	–	–	·
NNC(=O)c1ccc(Cn2cc(Cl)cn2)cc1	–	–	–	–	–	·
Cc1cccn2c(=O)c(/C=C(\C#N)S(=O)(=O)c3ccccc3)c(N3CCN(c4ccccc4)CC3)nc12	66.1	·	·	–	·	–
CC(=O)c1ccc(S(=O)(=O)NCCC(=O)NC(C)c2ccncc2)cc1 (stereo unspecified)	–	·	·	·	·	·
O=C(CS(=O)(=O)c1cn(Cc2ccc(Cl)cc2)c2ccccc12)N1CCCC1	–	–	–	–	–	·
O=C(O)c1cc(-c2ccc3c(c2)OCCO3)n[nH]1	–	–	–	–	–	·
CC(C)c1ccc(C(=O)Nc2cccnc2)cc1	–	·	·	–	·	·
c1ccc(Nc2ncnc3sccc23)cc1	–	·	·	–	·	·
O=C1/C(=C/c2cccc([N+](=O)[O-])c2)Oc2cc(O)ccc21	–	·	·	?	·	·
O=C(CSc1nc2ccccc2c(=O)n1-c1ccc(F)c(Cl)c1)Nc1cccc(S(=O)(=O)N2CCOCC2)c1	78	–	–	–	–	–
Cc1nn(C)cc1C(C(=O)NC1CCCCC1)N(C(=O)Cc1cccs1)c1ccc(C(C)C)cc1 (stereo unspecified)	60.9	–	–	?	–	59.3
Cc1cc(NC(=O)COC(=O)c2cc([N+](=O)[O-])ccc2N2CCOCC2)ccc1Br	79	·	·	–	·	80
COC(=O)[C@@]1(Cc2ccc(F)cc2)[C@H]2c3cc(C(=O)N(C)C)n(CCc4ccc(OC)c(Br)c4)c3C[C@H]2CN1C(=O)c1ccccc1	81	–	–	–	–	–
O=C(NC1CCCCC1)N(c1ccccc1)c1nnc(-c2cccc([N+](=O)[O-])c2)s1	70	·	·	·	·	63
COc1cc2c(C)nc3c(c(C)nn3-c3ccccc3)c2cc1OC	–	–	–	?	–	·
CCOC(=O)/C(C#N)=C/c1c(N2CCN(Cc3ccc4c(c3)OCO4)CC2)nc2c(C)cccn2c1=O	50.8	–	–	–	–	–
Cc1onc(-c2c(Cl)cccc2Cl)c1-c1nc2cc(Cl)ccc2c(=O)o1	54	–	–	·	–	–
COc1ccc(-n2nc(C(=O)NCC(=O)N3CCN(c4cccc(Cl)c4)CC3)c3ccccc3c2=O)c(OC)c1	55	·	·	–	·	–
